Source: ChEMBL document CHEMBL3098105, “7,7'-Diazaindirubin--a small molecule inhibitor of casein kinase 2 in vitro and in cells” (Bioorg Med Chem, 2014)
The source made the active and inactive calls. The calls are words filed in the database; no cut-off is given here.

How the values were obtained:
NCI-H522 = assay: Antiproliferative activity against human NCI-H522 cells after 3 days by sulforhodamine B assay; format: functional; conditions: NCI-H522, 72 h
How it was run: (§1)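 Tested in the NCI 60 cell line panel. GI50 is the concentration giving 50% inhibition of cell growth, and values are the mean of two series of tests.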

[1] = target: Tyrosine-protein kinase ITK/TSK (Homo sapiens) (UniProt Q08881); assay: Inhibition of human Itk assessed as residual activity at 1 uM relative to control
[2] = target: Macrophage colony-stimulating factor 1 receptor (Homo sapiens) (UniProt P07333); assay: Inhibition of human Fms assessed as residual activity at 1 uM relative to control
NCI-H226 = assay: Antiproliferative activity against human NCI-H226 cells after 3 days by sulforhodamine B assay; format: functional; conditions: NCI-H226, 72 h; how it was run: as §1
[3] = target: RAC-alpha serine/threonine-protein kinase (Homo sapiens) (UniProt P31749); assay: Inhibition of human PKBalpha assessed as residual activity at 1 uM relative to control
[4] = target: Serine/threonine-protein kinase TBK1 (Homo sapiens) (UniProt Q9UHD2); assay: Inhibition of human TBK1 assessed as residual activity at 1 uM relative to control
[5] = target: Discoidin domain-containing receptor 2 (Homo sapiens) (UniProt Q16832); assay: Inhibition of human DDR2 assessed as residual activity at 1 uM relative to control
[6] = target: T1, Casein kinase II (Homo sapiens) (UniProt P67870+P68400+P19784); assay: Inhibition of CK2 in human MCF7 cells assessed as reduction of Akt phosphorylation at S473 at 0.25 to 8 uM after 2 hrs by Western blot analysis; format: cell-based
How it was run: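 Cells were lysed in urea lysis buffer (6 M urea, NaF, Na3VO4, protease inhibitors). 20–40 µg protein was run on 10% SDS-PAGE and detected by ECL. Primary antibodies (pAkt S473, PARP, β-actin loading control) were used at 1:1000 overnight at 4 °C. DMSO was the vehicle control. For the pAkt blots, cells were treated for 2 h with Ly294002 as positive control.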

[7] = target: Glycogen synthase kinase-3 beta (Homo sapiens) (UniProt P49841); assay: Inhibition of GSK3-beta (unknown origin) assessed as residual activity at 10 uM relative to control
[8] = target: Tyrosine-protein kinase CSK (Homo sapiens) (UniProt P41240); assay: Inhibition of human CSK assessed as residual activity at 1 uM relative to control
[9] = target: Serine/threonine-protein kinase BRSK1 (Homo sapiens) (UniProt Q8TDC3); assay: Inhibition of human BrSK1 assessed as residual activity at 1 uM relative to control
[10] = target: Cyclin-dependent kinase 4/cyclin D1 (Homo sapiens) (UniProt P11802+P24385); assay: Inhibition of CDK4/CycD1 (unknown origin) assessed as residual activity at 10 uM relative to control; format: protein-complex assay
MDA-MB-435 = assay: Antiproliferative activity against human MDA-MB-435 cells after 3 days by sulforhodamine B assay; format: functional; conditions: MDA-MB-435, 72 h; how it was run: as §1
[11] = target: T2, Serine/threonine-protein kinase Chk1 (Homo sapiens) (UniProt O14757); assay: Inhibition of human CHK1 assessed as residual activity at 1 uM relative to control
T2 sequence (whole entry): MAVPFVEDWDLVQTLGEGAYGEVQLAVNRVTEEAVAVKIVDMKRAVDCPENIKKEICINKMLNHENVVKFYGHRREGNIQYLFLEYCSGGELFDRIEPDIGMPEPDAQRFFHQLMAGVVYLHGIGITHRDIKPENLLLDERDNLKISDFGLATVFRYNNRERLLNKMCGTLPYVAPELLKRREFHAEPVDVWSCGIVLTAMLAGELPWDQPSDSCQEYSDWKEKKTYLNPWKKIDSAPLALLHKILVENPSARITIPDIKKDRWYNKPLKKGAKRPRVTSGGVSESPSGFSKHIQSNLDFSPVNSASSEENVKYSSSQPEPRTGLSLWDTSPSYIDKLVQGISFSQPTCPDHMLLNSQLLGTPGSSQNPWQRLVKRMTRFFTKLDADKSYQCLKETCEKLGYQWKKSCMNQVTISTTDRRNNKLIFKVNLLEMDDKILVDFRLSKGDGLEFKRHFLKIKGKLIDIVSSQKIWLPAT

[12] = target: Serine/threonine-protein kinase pim-2 (Homo sapiens) (UniProt Q9P1W9); assay: Inhibition of human Pim-2 assessed as residual activity at 1 uM relative to control
[13] = target: Serine/threonine-protein kinase MARK1 (Homo sapiens) (UniProt Q9P0L2); assay: Inhibition of human MARK1 assessed as residual activity at 1 uM relative to control
[14] = target: Tyrosine-protein kinase TXK (Homo sapiens) (UniProt P42681); assay: Inhibition of human Txk assessed as residual activity at 1 uM relative to control
SN12C = assay: Antiproliferative activity against human SN12C cells after 3 days by sulforhodamine B assay; format: functional; conditions: 72 h
[15] = target: T1, Casein kinase II (Homo sapiens); assay: Inhibition of CK2 in human MCF7 cells assessed as reduction of Akt phosphorylation at S473 at 1 uM after 30 mins by Western blot analysis; format: cell-based
How it was run: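 MCF7 cells were grown at 37 °C and 5% CO2 in DMEM with 10% heat-inactivated FBS and penicillin/streptomycin. Cells were exposed to 1 µM for the indicated times, with DMSO as the untreated control. Extracts were made in urea lysis buffer, and 20–40 µg protein was run on 10% SDS–PAGE. Blots were probed with primary antibodies (1:1000, overnight, 4 °C) and read by ECL, with β-actin as loading control.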

SK-MEL-28 = assay: Antiproliferative activity against human SK-MEL-28 cells after 3 days by sulforhodamine B assay; format: functional; conditions: SK-MEL-28, 72 h; how it was run: as §1
[16] = target: Serine/threonine-protein kinase PAK 6 (Homo sapiens) (UniProt Q9NQU5); assay: Inhibition of human PAK6 assessed as residual activity at 1 uM relative to control
[17] = target: MAP kinase-activated protein kinase 3 (Homo sapiens) (UniProt Q16644); assay: Inhibition of human MAPKAP-K3 assessed as residual activity at 1 uM relative to control
[18] = target: Dual specificity tyrosine-phosphorylation-regulated kinase 2 (Homo sapiens) (UniProt Q92630); assay: Inhibition of human DYRK2 assessed as residual activity at 1 uM relative to control
[19] = target: Serine/threonine-protein kinase haspin (Homo sapiens) (UniProt Q8TF76); assay: Inhibition of human Haspin assessed as residual activity at 1 uM relative to control
[20] = target: Serine/threonine-protein kinase Chk2 (Homo sapiens) (UniProt O96017); assay: Inhibition of CHK2 (unknown origin) assessed as residual activity at 10 uM relative to control
[21] = target: Serine/threonine-protein kinase PAK 5 (Homo sapiens) (UniProt Q9P286); assay: Inhibition of human PAK5 assessed as residual activity at 1 uM relative to control
[22] = target: Ephrin type-B receptor 3 (Homo sapiens) (UniProt P54753); assay: Inhibition of human EphB3 assessed as residual activity at 1 uM relative to control
Ephrin type-B receptor 3 (Homo sapiens), sequence (P54753 whole entry): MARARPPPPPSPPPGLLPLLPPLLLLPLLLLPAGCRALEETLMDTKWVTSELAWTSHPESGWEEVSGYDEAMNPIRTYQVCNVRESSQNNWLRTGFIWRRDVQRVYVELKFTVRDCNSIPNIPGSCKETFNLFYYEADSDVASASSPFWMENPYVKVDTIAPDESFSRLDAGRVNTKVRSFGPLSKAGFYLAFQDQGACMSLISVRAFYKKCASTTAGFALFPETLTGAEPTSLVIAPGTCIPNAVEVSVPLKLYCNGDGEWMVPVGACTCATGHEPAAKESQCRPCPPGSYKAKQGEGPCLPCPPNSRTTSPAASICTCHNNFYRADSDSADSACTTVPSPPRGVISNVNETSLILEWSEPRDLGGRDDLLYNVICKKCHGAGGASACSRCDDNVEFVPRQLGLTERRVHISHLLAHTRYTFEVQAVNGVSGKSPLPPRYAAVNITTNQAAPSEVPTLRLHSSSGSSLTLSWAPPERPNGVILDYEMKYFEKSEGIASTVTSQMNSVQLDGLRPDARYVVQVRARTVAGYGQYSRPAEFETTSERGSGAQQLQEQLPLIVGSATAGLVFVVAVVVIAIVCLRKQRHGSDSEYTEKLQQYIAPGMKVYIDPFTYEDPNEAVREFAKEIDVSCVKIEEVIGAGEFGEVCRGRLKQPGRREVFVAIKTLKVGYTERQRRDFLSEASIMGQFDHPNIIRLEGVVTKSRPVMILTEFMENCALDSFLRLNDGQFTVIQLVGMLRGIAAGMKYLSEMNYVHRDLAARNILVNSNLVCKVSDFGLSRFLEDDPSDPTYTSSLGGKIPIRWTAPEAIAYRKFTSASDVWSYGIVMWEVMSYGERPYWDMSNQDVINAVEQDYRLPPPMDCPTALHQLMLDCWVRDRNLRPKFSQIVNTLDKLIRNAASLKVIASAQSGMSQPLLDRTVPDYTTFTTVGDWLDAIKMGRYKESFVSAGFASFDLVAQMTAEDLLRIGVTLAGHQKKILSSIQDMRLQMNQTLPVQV

RAC-alpha serine/threonine-protein kinase (Homo sapiens), sequence (P31749 whole entry): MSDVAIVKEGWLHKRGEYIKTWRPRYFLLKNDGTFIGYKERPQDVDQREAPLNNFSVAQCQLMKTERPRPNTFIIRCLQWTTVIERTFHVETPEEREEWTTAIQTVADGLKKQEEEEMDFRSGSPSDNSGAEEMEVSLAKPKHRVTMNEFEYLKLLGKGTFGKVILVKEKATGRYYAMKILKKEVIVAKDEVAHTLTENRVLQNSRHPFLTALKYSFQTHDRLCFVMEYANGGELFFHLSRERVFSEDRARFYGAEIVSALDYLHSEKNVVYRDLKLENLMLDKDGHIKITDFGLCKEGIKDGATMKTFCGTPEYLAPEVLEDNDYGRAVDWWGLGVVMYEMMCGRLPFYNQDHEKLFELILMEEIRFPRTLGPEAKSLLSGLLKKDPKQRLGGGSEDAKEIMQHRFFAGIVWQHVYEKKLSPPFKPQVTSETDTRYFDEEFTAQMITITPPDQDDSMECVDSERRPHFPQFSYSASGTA
Serine/threonine-protein kinase pim-2 (Homo sapiens), sequence (Q9P1W9 whole entry, looked up): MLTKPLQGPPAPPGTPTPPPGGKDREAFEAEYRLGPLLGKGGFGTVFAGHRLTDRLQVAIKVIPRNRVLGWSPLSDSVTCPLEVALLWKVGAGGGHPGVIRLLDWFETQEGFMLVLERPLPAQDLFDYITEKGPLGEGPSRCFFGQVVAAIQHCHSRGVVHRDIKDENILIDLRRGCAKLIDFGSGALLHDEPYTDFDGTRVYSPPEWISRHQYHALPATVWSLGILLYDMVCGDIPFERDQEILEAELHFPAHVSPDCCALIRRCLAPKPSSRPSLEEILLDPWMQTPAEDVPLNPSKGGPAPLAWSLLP
Serine/threonine-protein kinase MARK1 (Homo sapiens), sequence (Q9P0L2 whole entry, looked up): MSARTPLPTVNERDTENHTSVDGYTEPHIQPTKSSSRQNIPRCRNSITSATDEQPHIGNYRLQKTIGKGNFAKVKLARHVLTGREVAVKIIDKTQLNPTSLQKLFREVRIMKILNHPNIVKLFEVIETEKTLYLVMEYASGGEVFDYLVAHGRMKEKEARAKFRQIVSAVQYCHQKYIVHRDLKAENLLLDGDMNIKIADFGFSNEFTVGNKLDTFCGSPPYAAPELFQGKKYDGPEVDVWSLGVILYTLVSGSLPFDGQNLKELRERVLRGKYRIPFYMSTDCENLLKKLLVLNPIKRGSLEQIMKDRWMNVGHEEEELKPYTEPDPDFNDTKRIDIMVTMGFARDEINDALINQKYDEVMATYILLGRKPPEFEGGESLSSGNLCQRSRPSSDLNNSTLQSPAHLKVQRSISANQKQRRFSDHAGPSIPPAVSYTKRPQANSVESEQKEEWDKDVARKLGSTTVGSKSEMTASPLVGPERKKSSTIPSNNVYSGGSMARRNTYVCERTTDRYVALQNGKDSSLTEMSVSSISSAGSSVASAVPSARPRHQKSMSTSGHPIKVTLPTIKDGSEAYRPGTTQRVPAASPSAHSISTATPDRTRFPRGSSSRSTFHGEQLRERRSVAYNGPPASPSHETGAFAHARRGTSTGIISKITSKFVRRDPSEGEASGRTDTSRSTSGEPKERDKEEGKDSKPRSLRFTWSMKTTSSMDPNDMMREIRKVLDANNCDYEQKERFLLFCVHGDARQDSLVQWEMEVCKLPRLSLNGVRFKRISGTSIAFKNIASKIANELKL
Serine/threonine-protein kinase BRSK1 (Homo sapiens), sequence (Q8TDC3 whole entry): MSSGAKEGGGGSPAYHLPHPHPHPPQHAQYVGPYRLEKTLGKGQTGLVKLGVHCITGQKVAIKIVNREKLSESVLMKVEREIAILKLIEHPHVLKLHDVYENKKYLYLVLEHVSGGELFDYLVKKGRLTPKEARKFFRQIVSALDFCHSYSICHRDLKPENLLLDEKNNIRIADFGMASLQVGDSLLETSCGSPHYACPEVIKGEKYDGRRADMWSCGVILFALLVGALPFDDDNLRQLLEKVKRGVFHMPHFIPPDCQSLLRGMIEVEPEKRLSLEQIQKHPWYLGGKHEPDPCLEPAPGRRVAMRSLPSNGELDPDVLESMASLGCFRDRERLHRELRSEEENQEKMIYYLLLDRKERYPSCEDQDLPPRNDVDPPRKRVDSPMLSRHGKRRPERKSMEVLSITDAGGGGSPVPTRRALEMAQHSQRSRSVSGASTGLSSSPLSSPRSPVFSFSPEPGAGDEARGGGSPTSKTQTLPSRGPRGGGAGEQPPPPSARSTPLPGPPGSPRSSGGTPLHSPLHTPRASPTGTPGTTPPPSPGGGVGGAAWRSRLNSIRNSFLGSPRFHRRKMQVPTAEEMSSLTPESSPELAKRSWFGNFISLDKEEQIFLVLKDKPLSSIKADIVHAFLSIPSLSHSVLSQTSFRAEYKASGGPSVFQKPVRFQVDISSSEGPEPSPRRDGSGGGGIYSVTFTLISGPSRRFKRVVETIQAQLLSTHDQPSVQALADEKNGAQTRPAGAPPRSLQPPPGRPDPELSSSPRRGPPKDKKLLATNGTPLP
Macrophage colony-stimulating factor 1 receptor (Homo sapiens), sequence (P07333 whole entry): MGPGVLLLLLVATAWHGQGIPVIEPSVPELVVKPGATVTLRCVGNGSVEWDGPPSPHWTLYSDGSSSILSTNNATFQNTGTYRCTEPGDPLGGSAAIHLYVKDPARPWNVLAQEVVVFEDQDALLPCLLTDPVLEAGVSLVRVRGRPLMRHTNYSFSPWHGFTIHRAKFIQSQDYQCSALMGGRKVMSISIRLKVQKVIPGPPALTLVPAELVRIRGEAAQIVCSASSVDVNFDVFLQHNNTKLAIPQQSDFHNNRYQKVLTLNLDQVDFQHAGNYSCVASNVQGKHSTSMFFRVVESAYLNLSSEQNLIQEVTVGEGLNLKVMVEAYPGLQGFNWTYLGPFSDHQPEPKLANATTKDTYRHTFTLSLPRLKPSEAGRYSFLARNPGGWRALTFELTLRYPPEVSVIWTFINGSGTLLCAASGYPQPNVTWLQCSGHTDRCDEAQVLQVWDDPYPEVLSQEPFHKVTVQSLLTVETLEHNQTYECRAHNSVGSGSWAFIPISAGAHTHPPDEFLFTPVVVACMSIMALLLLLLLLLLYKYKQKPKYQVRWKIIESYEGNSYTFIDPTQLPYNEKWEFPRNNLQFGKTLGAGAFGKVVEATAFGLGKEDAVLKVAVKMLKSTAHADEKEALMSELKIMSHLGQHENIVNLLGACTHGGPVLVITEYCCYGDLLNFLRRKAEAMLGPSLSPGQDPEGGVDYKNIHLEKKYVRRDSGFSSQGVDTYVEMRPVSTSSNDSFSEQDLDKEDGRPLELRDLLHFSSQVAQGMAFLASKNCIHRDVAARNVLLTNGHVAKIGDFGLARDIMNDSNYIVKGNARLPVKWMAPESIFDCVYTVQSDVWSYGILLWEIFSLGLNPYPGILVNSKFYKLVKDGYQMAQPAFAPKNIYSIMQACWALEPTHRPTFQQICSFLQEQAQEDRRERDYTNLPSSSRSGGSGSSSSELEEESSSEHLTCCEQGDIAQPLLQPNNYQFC
Serine/threonine-protein kinase TBK1 (Homo sapiens), sequence (Q9UHD2 whole entry, the tested form may be a part): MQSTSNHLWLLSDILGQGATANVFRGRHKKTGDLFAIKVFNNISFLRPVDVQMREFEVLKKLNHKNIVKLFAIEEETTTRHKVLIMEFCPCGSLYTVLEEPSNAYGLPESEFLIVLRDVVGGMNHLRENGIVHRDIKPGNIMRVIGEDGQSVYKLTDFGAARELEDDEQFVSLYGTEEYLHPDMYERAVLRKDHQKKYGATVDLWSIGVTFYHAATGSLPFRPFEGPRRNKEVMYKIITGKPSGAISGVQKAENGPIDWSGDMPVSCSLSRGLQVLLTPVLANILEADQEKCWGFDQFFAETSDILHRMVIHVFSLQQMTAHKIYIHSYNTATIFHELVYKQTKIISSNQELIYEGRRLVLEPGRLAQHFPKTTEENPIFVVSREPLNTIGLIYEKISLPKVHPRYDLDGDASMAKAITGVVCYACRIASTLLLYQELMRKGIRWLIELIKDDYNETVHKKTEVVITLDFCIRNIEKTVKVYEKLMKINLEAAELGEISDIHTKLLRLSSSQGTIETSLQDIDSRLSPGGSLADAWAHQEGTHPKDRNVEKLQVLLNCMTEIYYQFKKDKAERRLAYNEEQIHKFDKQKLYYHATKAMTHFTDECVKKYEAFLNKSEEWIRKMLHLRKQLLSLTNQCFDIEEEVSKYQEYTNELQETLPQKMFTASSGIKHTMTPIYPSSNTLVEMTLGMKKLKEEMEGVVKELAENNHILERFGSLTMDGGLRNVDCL

GI50 (NCI-H522): 2180 nM
Activity [1]: 106%
Activity [2]: 91%
GI50 (NCI-H226): 1420 nM
Activity [3]: 94%
Activity [4]: 120%
Activity [5]: 119%
inhibition [6]: Active
Activity [7]: 92%
Activity [8]: 122%
Activity [9]: 69%
Activity [10]: 88%
GI50 (MDA-MB-435): 198 nM
Activity [11]: 107%
Activity [12]: 142%
Activity [13]: 107%
Activity [14]: 126%
inhibition [15]: Active
GI50 (SK-MEL-28): 2830 nM
Activity [16]: 51%
Activity [17]: 98%
Activity [18]: 107%
Activity [19]: 64%
Activity [20]: 84%
Activity [21]: 61%
Activity [22]: 123%
SMILES: O=C1Nc2ncccc2/C1=C1/Nc2ncccc2C1=O
GI50 (SN12C): 1410 nM
